Screening data as filed in PubChem.
An excerpt weighted towards active compounds, which were near 1.6% of everything screened.
bovine MsrA act = activators of bovine methionine sulfoxide reductase A | purified bovine MsrA, absorbance read-out | activation, % at 10.6 µM | 360,000 compounds, 0.3% hits | AID 602163; in the data active = activation above about 7.5%
MT1-MMP act inh = MT1-MMP (human) activation inhibition | 360,000 compounds, 0.061% hits | P50281 | GFP/RFP ratio change, % at 20 µM | HT1080 RFP-PRO-GFP cells, GFP/RFP ratio fluorescence, overnight; percent of plate control window, DMSO zero;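 active = GFP/RFP ratio change of at least 30% with cell ATP level not reduced by more than half and red fluorescence within 50% of control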
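Material: RFP-PRO-GFP reporter HT1080 cells. Dosing: single-point 20 µM compound, 1% DMSO. Controls: DMSO and RFP-L50D-GFP cell wells. Timing: cells overnight before dosing, compound overnight, 37 °C, 5% CO2. Measure: GFP/RFP fluorescence ratio.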
SKN-1 inh = inhibitors of C. elegans SKN-1 | C. elegans VP596 Pgst-4::GFP/RFP ratio, acrylamide-induced, 24 h | inhibition, % at 21.8 µM | 360,000 compounds, 0.49% hits | AID 624304;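 active = interference check ratio from 0.5 to 1.5 plus GFP to RFP signal ratio inhibition reaching or exceeding a fixed threshold, cut at about 30% in these data, passing the limit was not always enough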
MsrA inhibitor = inhibits bovine methionine sulfoxide reductase A | AID 651718 | purified bovine MsrA, absorbance read-out | inhibition, % at 15.5 µM | 360,000 compounds, 0.75% hits; in the data active = inhibition above about 4.5%
pCIP destab = compounds decreasing mouse p/CIP protein stability; Q05BA5; F442A p/CIP-EGFP cells, EGFP fluorescence, 16 h; decrease of EGFP signal, % at 10 µM; 290,000 compounds, 0.01% hits; AID 1984;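 active = EGFP signal decrease of at least 30% at 10 µM or well 3 SD below plate mean, unless failing retest; inactive = the rest, including hits failing retest or dose response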
Target sequence (Q05BA5 1-1403): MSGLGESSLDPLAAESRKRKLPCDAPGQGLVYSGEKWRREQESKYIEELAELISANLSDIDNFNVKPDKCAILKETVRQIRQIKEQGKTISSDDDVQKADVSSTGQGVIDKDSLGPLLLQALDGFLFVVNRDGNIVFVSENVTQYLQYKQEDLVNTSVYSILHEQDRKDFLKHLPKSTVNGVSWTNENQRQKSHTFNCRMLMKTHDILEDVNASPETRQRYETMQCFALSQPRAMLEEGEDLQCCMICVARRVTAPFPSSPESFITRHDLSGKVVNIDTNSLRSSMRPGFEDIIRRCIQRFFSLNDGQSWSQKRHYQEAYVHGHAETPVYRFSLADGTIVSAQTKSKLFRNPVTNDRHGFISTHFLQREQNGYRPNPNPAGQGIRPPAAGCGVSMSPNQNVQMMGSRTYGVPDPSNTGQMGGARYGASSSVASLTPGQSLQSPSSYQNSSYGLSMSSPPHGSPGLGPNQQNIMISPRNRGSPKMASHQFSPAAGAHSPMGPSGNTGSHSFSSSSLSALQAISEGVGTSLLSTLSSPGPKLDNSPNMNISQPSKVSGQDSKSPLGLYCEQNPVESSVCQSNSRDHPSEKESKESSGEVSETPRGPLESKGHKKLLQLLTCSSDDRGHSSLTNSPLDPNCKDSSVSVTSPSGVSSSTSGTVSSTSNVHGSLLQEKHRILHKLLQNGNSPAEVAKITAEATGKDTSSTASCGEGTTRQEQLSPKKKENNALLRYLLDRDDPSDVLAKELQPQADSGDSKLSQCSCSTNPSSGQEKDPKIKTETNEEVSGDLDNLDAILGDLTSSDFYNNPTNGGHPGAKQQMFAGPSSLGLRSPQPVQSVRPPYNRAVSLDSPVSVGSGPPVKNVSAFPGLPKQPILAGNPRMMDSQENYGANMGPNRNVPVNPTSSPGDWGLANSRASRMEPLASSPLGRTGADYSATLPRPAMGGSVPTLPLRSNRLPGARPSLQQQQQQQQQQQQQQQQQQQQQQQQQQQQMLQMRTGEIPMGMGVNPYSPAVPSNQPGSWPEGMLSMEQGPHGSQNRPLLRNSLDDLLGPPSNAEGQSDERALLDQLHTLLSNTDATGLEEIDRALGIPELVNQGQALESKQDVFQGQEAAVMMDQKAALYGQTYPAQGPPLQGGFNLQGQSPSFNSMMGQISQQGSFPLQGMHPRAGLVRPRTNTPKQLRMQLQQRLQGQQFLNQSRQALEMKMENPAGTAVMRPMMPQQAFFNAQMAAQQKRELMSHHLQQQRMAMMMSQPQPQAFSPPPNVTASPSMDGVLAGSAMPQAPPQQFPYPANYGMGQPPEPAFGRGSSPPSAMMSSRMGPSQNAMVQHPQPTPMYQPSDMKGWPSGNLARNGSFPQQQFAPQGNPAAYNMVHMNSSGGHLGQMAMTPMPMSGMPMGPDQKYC
Each line names hits and unclear results; the compound was inactive in the other large screens.

Cc1ccccc1NC(=O)Cc1nc(COC(=O)c2cccc(O)c2)cs1	SKN-1 inh 42 (no result: pCIP destab)
Cc1ccccc1S(=O)Cc1ccc(C(=O)N2CCN(C(=O)c3ccco3)CC2)o1 (stereo not drawn)	SKN-1 inh 35
Cc1ccc(-n2[nH]c(C)c(C=Nc3ccc4[nH]c(=O)[nH]c4c3)c2=O)cc1C	none
CC1CCCN(c2nc3nonc3nc2N2CCCC(C)C2)C1 (stereo not drawn)	MsrA inhibitor 4.6
COc1ccccc1/C=C/C=N/N1CCN(Cc2ccc(Cl)cc2)CC1	SKN-1 inh 36
Cc1ccc(-c2cc(C(F)F)n3ncc(C(=O)N4CCN(c5cccc(C)c5C)CC4)c3n2)cc1	SKN-1 inh 39
O=C(N[C@H](C(=O)N1CCC[C@H]1C(=O)NCCc1ccccc1Cl)c1ccccc1)c1cccs1	none (no result: bovine MsrA act, MT1-MMP act inh, SKN-1 inh, pCIP destab)
Cc1ccc(NC(=O)/C=C/c2ccco2)nc1	MsrA inhibitor 5.0
COC(=O)C1=C(C)N(Cc2cccc(C(F)(F)F)c2)C(=NCc2cc(OC)c(OC)c(OC)c2)NC1c1ccccc1C(F)(F)F (stereo not drawn)	none (no result: bovine MsrA act, MT1-MMP act inh, SKN-1 inh, pCIP destab)
CC(C=NN=C1C(=O)Nc2ccccc21)=Cc1ccccc1	none (no result: bovine MsrA act, MT1-MMP act inh, SKN-1 inh, pCIP destab)
O=C(NNC(=S)Nc1ccccc1)c1ccncc1	none
N#CC1=C(SCC(=O)Nc2nccs2)NC(=O)CC1c1ccccc1 (stereo not drawn)	none
Clc1ccc(CSc2ccc(-c3ccco3)nn2)cc1	none
Clc1ccc(-c2nnc(-c3ccco3)o2)cc1	SKN-1 inh 74
O=C(/C=C\Nc1ccc(Br)cc1)c1cccnc1	SKN-1 inh 86
CC1=C(C(=O)OC(C)C)C(c2ccc(Cl)cc2)n2c(sc(=Cc3ccc(OCC(=O)O)cc3)c2=O)=N1 (stereo not drawn)	none (no result: pCIP destab)
CC(C)NC(=O)C1(C)CSCC(=O)N1CCCN1CCOCC1 (stereo not drawn)	SKN-1 inh 35 (no result: bovine MsrA act, pCIP destab)
CC1(O)C(=O)C2(C)C=CC1C1C(=O)N(c3ccccc3)C(=O)C12 (stereo not drawn)	none (no result: bovine MsrA act, MT1-MMP act inh, SKN-1 inh, pCIP destab)
O=C(OCC(=O)C12CC3CC(CC(C3)C1)C2)c1ccc(O)cc1	none (no result: pCIP destab)
COc1cc2c(cc1OC)[C@@H](NC(=O)CCc1ccccc1)[C@H](OCc1ccccc1)C2	SKN-1 inh 35 (no result: pCIP destab)
Fc1ccc(-c2nnc(Cc3ccc(Cl)cc3)o2)cc1	SKN-1 inh 44
O=C1c2[nH]nc(-c3ccccc3)c2C(c2cccc(C(F)(F)F)c2)N1c1ccccc1 (stereo not drawn)	none (no result: bovine MsrA act, MT1-MMP act inh, SKN-1 inh, pCIP destab)
COc1ccc(C(=O)N/C(=C\c2ccc3c(c2)OCO3)C(=O)Nc2ccc(C(=O)O)cc2)cc1	none
Oc1c(N=Nc2nn[nH]n2)ccc2ccccc12	SKN-1 inh 54 (no result: pCIP destab)
Nc1[nH]c(C(=O)c2ccccc2)c(-c2ccccc2)c1C(=O)NCCc1c[nH]c2ccccc12	none (no result: bovine MsrA act, MT1-MMP act inh, SKN-1 inh, pCIP destab)
Cc1sc(NC(=O)c2ccco2)c(C(c2cccnc2)N2CCCC2)c1C (stereo not drawn)	SKN-1 inh 30
COc1ccc2c(c1)[C@]1(C(=O)N2C)C2=C(CCCC2=O)Oc2cc(C)oc(=O)c21	none (no result: bovine MsrA act, MT1-MMP act inh, SKN-1 inh, pCIP destab)
O=C(N/N=C/C=C/c1ccccc1[N+](=O)[O-])c1cccs1	none
CCSc1ncc(/C=N/Nc2ccccc2)n1C	SKN-1 inh 45
COC(=O)[C@]12C[C@H](CC(=O)N3CCOCC3)C(=O)N(Cc3ccccc3)C1=C[C@H](C(C)(C)C)O[C@@H]2C	none (no result: bovine MsrA act, MT1-MMP act inh, SKN-1 inh, pCIP destab)
COC(=O)C1=C(C)N(Cc2ccccc2)C(=NCCc2ccccn2)N[C@H]1c1cccc(F)c1	SKN-1 inh 37
CC(=O)C1=C(C)N(Cc2ccc(Br)cc2)C(=S)NC1c1cccc(F)c1 (stereo not drawn)	none (no result: bovine MsrA act, MT1-MMP act inh, SKN-1 inh, pCIP destab)
CCc1noc(C)c1C(=O)Nc1nc2c(F)cc(F)cc2s1	none (no result: pCIP destab)
CCCCc1c(-c2ccccc2OC)ncn1C1CCCCC1	none (no result: bovine MsrA act, MT1-MMP act inh, SKN-1 inh, pCIP destab)
O=C(N[C@@H](Cc1cccnc1)C(=O)N1CCC[C@H]1C(=O)NCCc1ccccc1Cl)c1cccs1	none (no result: bovine MsrA act, MT1-MMP act inh, SKN-1 inh, pCIP destab)
COc1ccc(CC(=O)Nc2nnc(SCc3ccccc3)s2)cc1S(=O)(=O)N1CCOCC1	SKN-1 inh 61
CN1CCCCC(NC(=O)c2ccc(F)cc2)C1=O (stereo not drawn)	none (no result: bovine MsrA act, MT1-MMP act inh, SKN-1 inh, pCIP destab)
O=C(NCC1CC1)c1ccc(-c2cn[nH]c2)c2ccoc12	SKN-1 inh 35 (no result: pCIP destab)
COC(=O)C1=C(C)N(Cc2ccccc2C(F)(F)F)C(=NCc2ccc(OC)cc2)NC1c1ccccc1C(F)(F)F (stereo not drawn)	none (no result: bovine MsrA act, MT1-MMP act inh, SKN-1 inh, pCIP destab)
COc1ccccc1C1C(C(=O)NCc2ccccc2)=C(C)Nc2ncnn21 (stereo not drawn)	SKN-1 inh 47
O=C(/C=C/Nc1ccc(Oc2ccccc2)cc1)c1ccco1	SKN-1 inh 82
O=c1c2ccccc2sc2ccccc12	SKN-1 inh 43 (no result: pCIP destab)
COC(=O)CCCC1=CC2=CC(=O)C(C)(OC(=O)CCc3ccccc3)C(=O)C2=CO1 (stereo not drawn)	SKN-1 inh 33 (no result: MsrA inhibitor)
Cc1cc(C)c(CN2CCN(C(=O)Cn3cc(C)c(=O)[nH]c3=O)CC2)c(C)c1	none (no result: bovine MsrA act, MT1-MMP act inh, SKN-1 inh, pCIP destab)
CCN(CC)CCCNC(=O)c1cc2cc(Cl)ccc2nc1N	none (no result: bovine MsrA act, MT1-MMP act inh, SKN-1 inh, pCIP destab)
CCOC(=O)c1ccc(Nc2cc(C)nc3ncnn23)cc1	none
Cc1cc(NC(=O)CCc2ccc(C)o2)no1	SKN-1 inh 31
O=C(/C=C/c1ccccc1)Nc1ccc2c(c1)OCCO2	none
Cc1cccc(CSc2ccc(-c3ccco3)nn2)c1	none
O=c1cnnc(N/N=C/c2cccs2)[nH]1	MsrA inhibitor 4.6
CC(C)(C)c1ccc(-c2cc(NC(=O)Cc3c[nH]c4ccccc34)ccc2Nc2cccnc2)cc1	none (no result: bovine MsrA act, MT1-MMP act inh, SKN-1 inh, pCIP destab)
COC(=O)c1[nH]c(C)c(/C(O)=C2\C(=O)C(=O)N(CCCN3CCOCC3)C2c2ccccn2)c1C (stereo not drawn)	SKN-1 inh 38
COC(=O)c1cccc(-n2sc3ccccc3c2=O)c1	bovine MsrA act 11 (no result: pCIP destab)
Brc1cc(Br)c2nc(-c3cccs3)ccc2c1	SKN-1 inh 58
Cc1cc2cc(CNC(=O)c3ccco3)ccc2n1C	SKN-1 inh 49
CC1(c2ccc(Cl)cc2)NC(=O)N(CN2CCOCC2)C1=O (stereo not drawn)	SKN-1 inh 37
COC(=O)CC#C[C@H](C)[C@@H](NS(=O)(=O)c1ccc(C)cc1)C1CCCCC1	none (no result: bovine MsrA act, MT1-MMP act inh, SKN-1 inh, pCIP destab)
Cc1ccc2ncccc2c1	none (no result: pCIP destab)
Nc1nc2c(ncn2C2CCCC2)c(=O)[nH]1	none (no result: pCIP destab)
O=[N+]([O-])c1ccc(COc2ccc(CN3CCCCC3)cc2)cc1	SKN-1 inh 40 (no result: pCIP destab)
CCOC(=O)C1=CCN(S(=O)(=O)c2ccc(Cl)cc2)C1c1cccc(Br)c1 (stereo not drawn)	none (no result: bovine MsrA act, MT1-MMP act inh, SKN-1 inh, pCIP destab)
O=C(O)C(CO)N=Cc1c(O)c2ccccc2oc1=O (stereo not drawn)	MsrA inhibitor 4.6
COc1ccc(-c2ccc3c(=O)cc(-c4ccsc4)oc3c2)cn1	SKN-1 inh 47 (no result: pCIP destab)
C1CCN(c2nc3nonc3nc2N2CCCC2)C1	MsrA inhibitor 5.1
CC(=O)NNC(=S)NC(=O)c1ccc(C)cc1	none
CC1(CC(=O)N/N=C/c2ccc(-c3ccc(C(=O)O)cc3)o2)OCCO1	MsrA inhibitor 9.0
COc1ccc(/C=N/Nc2nc(Nc3ccccc3)nc(N3CCCCC3)n2)cc1OC	SKN-1 inh 37
COc1ccc(C2C(C(=O)OC(C)C)=C(C)N=c3s/c(=C\c4cccs4)c(=O)n32)cc1 (stereo not drawn)	SKN-1 inh 43
Cc1ccc(C(=O)Nc2ncc([N+](=O)[O-])s2)cc1	SKN-1 inh 37
Cc1cc2nc3ccc(=[N+](C)C)cc-3sc2cc1N	bovine MsrA act 19 (no result: MsrA inhibitor)
CC1CCc2c(C(=O)Nc3nccs3)csc2C1 (stereo not drawn)	SKN-1 inh 37
